This note sets out measurements from ChEMBL document CHEMBL1122643, “Alpha-adrenoreceptor reagents. 2. Effects of modification of the 1,4-benzodioxan ring system on alpha-adrenoreceptor activity” (J Med Chem, 1984).

Assay [1] addresses T1, Adrenergic receptor alpha-1 (Rattus norvegicus) (UniProt P15823+P23944+P43140). As to the kind of experiment: In vitro inhibition of the contractile effect of phenylephrine on the isolated rat anococcygeus; potency relative to idazoxan; Inactive. In kind it is functional.
Assay [2] concerns the target T2, Alpha-2 adrenergic receptor (Mus musculus) (UniProt P30545+Q01338+Q01337). As to the kind of experiment: Ability to antagonize the inhibitory effect of clonidine on the mouse vas deferens is the presynaptic alpha-2 adrenergic receptor antagonist potency relative to idazoxan = 1. The assay is classed as functional, tissue-based. The procedure, abridged: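 Male adult mouse vasa deferentia (MFI >30 g), 0.5 g initial tension, Mg-free Krebs, 30 °C, 95% O2/5% CO2. Field stimulation at 0.1 Hz, 3-ms pulses, 100-140 V set to give ~100-mg twitch, recorded isometrically.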

In assay [3] the target is T2, Alpha-2 adrenergic receptor (Mus musculus). Description: Presynaptic alpha-2 adrenergic receptor agonistic activity in mouse vas deferens relative to clonidine. In kind it is functional, tissue-based. The procedure, abridged:
(§1)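 Isolated tissue agonist test, potency compared directly with the standard in the same experiment. Standard dose-response curves were run before and after the test compound's curve. Rat anococcygeus (male Sprague-Dawley, 200-250 g; Krebs, 30 °C, 95% O2/5% CO2) was compared with phenylephrine. Field-stimulated mouse vas deferens (0.1 Hz, Mg-free Krebs, 30 °C) was compared with clonidine.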

Assay [4] deals with T1, Adrenergic receptor alpha-1 (Rattus norvegicus). Description: Agonism in vitro at Alpha-1 adrenoceptor determined in rat anococcygeus preparation. In kind it is functional. The procedure, abridged:
as §1

Assay [5] concerns the target T2, Alpha-2 adrenergic receptor (Mus musculus). Description: Presynaptic alpha-2 adrenergic receptor from mouse vas deferens agonistic activity relative to clonidine = 1. In kind it is functional, tissue-based. The procedure, abridged:
as §1

Assay [6] is described as follows: Selectivity between pre- and post-synaptic sites of action. The assay is classed as functional.
The target of assay [7] is T1, Adrenergic receptor alpha-1 (Rattus norvegicus). Description: Agonism at Alpha-1 adrenoceptor determined in rat anococcygeus preparation; Inactive. In kind it is functional. The procedure, abridged: as §1
For assay [8] the target is unchanged. As to the kind of experiment: In vitro inhibition of the contractile effect of phenylephrine on the isolated rat anococcygeus; potency relative to idazoxan. In kind it is functional.
In assay [9] the target is T3, Alpha-2 adrenergic receptor (Mus musculus, UniProt P30545+Q01338+Q01337).
T3 sequence (P30545 whole entry): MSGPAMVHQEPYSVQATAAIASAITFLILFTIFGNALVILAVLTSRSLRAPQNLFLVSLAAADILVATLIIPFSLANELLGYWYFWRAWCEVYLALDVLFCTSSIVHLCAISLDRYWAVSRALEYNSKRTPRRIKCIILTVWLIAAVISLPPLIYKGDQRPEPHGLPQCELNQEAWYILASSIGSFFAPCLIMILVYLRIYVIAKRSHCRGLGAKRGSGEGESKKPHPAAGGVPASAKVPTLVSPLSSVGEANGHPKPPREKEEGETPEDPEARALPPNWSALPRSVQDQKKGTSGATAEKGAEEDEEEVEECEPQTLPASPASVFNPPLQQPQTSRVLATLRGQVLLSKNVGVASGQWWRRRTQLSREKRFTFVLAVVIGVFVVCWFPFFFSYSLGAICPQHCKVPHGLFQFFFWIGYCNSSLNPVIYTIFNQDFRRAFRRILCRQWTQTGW
T3 sequence (Q01338 whole entry): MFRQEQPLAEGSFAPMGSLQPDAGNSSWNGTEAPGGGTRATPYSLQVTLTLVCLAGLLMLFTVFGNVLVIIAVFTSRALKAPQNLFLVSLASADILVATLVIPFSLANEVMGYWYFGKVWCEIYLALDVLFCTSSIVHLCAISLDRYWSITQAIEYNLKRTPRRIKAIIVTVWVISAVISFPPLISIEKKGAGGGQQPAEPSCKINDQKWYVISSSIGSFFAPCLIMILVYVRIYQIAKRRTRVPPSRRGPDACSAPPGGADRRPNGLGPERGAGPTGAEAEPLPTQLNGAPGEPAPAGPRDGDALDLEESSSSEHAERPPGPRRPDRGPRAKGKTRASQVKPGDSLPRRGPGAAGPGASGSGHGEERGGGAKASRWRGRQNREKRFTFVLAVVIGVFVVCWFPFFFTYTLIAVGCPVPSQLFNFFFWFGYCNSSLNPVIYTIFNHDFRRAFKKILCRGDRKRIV
T3 sequence (Q01337 whole entry): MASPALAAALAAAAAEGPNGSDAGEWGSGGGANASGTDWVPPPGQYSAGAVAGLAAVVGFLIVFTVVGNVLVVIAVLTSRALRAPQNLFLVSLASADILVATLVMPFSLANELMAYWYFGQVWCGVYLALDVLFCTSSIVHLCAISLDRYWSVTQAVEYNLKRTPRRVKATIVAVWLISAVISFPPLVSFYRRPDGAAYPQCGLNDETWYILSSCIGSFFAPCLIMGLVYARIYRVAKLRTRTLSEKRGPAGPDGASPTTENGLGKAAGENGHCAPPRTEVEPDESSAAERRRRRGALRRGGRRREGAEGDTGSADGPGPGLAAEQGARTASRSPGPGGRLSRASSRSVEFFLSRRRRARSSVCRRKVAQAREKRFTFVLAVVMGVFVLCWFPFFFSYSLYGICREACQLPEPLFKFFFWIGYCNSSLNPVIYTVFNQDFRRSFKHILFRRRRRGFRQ
Description: Alpha-2 adrenergic receptor […] in mouse vas deferens relative to clonidine. In kind it is functional, tissue-based. The procedure, abridged: as §1

Each structure is given as a SMILES string. Calls of active or inactive are those of the source. No cut-off for these calls is given here.

For the compound `Cc1ccc(C)c2c1CC(C1=NCCN1)O2` (stereo unspecified), the Antagonist potency result in [1] was “inactive”. The compound further gave an Antagonist potency in assay [2] of 0.03. Besides, the Agonist potency in [3] is 0.14; in assay [4] it was 0.5.
Consider `CC(=O)c1ccc2c(c1)CC(C1=NCCN1)O2` (stereo unspecified), for which the Antagonist potency result in assay [1] was “inactive”. This compound gave an Antagonist potency in [2] of 0.003. The Agonist potency result in [5] was “inactive”. The Agonist potency in [4] was found to be 0.02.
`CC1c2ccccc2OC1C1=NCCN1` (stereo unspecified): the Ratio in [6] came out at 0.3. The Antagonist potency in [2] came to 0.03; in assay [8], 0.1. In addition, the Agonist potency result in assay [7] and in [5] was “inactive” each time.
For the compound `c1ccc2oc(C3=NCCN3)cc2c1`, the Antagonist potency in assay [2] worked out at 0.01. For the same compound, the values for the Agonist potency in assay [3] and in assay [4] were under 0.0003 and under 0.001, respectively.
As for `c1ccc2c(c1)OC(C1=NCCN1)O2`, the Antagonist potency result in [1] is “inactive”. Further, the Antagonist potency in assay [2] came out at 0.001. Further, the Agonist potency result in [5] is “inactive”. Besides, in assay [4], the Agonist potency was found to be 0.005.
With `Cc1ccc2c(c1)CC(C1=NCCN1)O2` (stereo unspecified), in [6], the Ratio worked out at 0.44. In addition, the Antagonist potency in [2] stood at 1; in assay [8], 2.25. Also, the Agonist potency result in assay [7] and in [5] was “inactive” throughout.
On to `Cc1cccc2c1OC(C1=NCCN1)C2.Cl` (stereo unspecified), for which, in assay [6], the Ratio is 2.4. The Antagonist potency came out at 1.6 in [2] and 0.67 in assay [8]. The Agonist potency entry in assay [7] and in assay [5] was “inactive” in each case. The compound also showed a pA2 in assay [9] of 8.22.
Regarding `Cl.Clc1cccc2c1OC(C1=NCCN1)C2` (stereo unspecified), the Ratio in assay [6] was 0.64. Moreover, the Antagonist potency in assay [2] amounted to 0.64; in assay [8] it was 1. The Agonist potency result in assay [7] and in [5] was “inactive” in each case. In assay [9], this compound registered a pA2 of 7.64.
As for `COc1ccc2c(c1)OC(C1=NCCN1)C2` (stereo unspecified), in assay [6], the Ratio was 0.2. Further, the Antagonist potency in assay [2] is 0.07; in assay [8], 0.35. Further, the Agonist potency result in assay [7] and in assay [5] was “inactive” each time.
Turning to `Oc1cccc2c1OC(C1=NCCN1)C2` (stereo unspecified), in assay [1], the Antagonist potency result is “inactive”. The same compound displayed an Antagonist potency in assay [2] of 0.04. Also, the Agonist potency result in assay [5] is “inactive”. For the same compound, the Agonist potency in assay [4] is 0.24.
`COc1cccc2c1OC(C1=NCCN1)C2` (stereo unspecified): the Antagonist potency result in assay [1] was “inactive”. In [2], this compound returned an Antagonist potency of 0.07. Further, in assay [5], the Agonist potency result was “inactive”. This compound came in with an Agonist potency in [4] of 0.3.
For the compound `Brc1ccc2c(c1)CC(C1=NCCN1)O2` (stereo unspecified), the Antagonist potency entry in [1] is “inactive”. Further, in assay [2], the Antagonist potency came to 0.2. Further, the Agonist potency in [3] was under 0.001; in assay [4], 0.026.
With `c1ccc2c(c1)CC(C1=NCCN1)CO2` (stereo unspecified), the Ratio in assay [6] is 0.01. Moreover, the Antagonist potency in [2] is 0.01; in assay [8], 1. Besides, the Agonist potency entry in [7] and in [5] was “inactive” in each case.
Regarding `c1ccc(CCC2(C3=NCCN3)Cc3ccccc3O2)cc1` (stereo unspecified), the Ratio in assay [6] was determined as 1. The Antagonist potency in assay [2] and in assay [8] was 0.07 throughout. In addition, the Agonist potency entry in [7] and in [5] was “inactive” throughout.
With `c1ccc2c(c1)CCC(C1=NCCN1)O2` (stereo unspecified), in [6], the Ratio is 0.01. Further, the results for the Antagonist potency in [2] and in assay [8] were 0.01 and 1, respectively. The Agonist potency result in assay [7] and in [5] was “inactive” each time.
Regarding `c1ccc2c(c1)OCCC(C1=NCCN1)O2` (stereo unspecified), in [1], the Antagonist potency entry was “inactive”. The same compound gave an Antagonist potency in assay [2] of 0.04. Besides, the Agonist potency entry in assay [5] was “inactive”. Besides, the Agonist potency in assay [4] was under 0.0005.
As for `Cc1cccc2c1CC(C1=NCCN1)O2` (stereo unspecified), in assay [1], the Antagonist potency entry was “inactive”. For the same compound, the Antagonist potency in assay [2] worked out at 0.1. In addition, the Agonist potency in assay [3] was determined as 0.2; in [4] it was 1.3.
For the compound `c1ccc2sc(C3=NCCN3)cc2c1`, the Ratio in assay [6] worked out at 0.02. The Antagonist potency in [2] came to 0.001; in [8], 0.05. In addition, the Agonist potency entry in assay [7] and in assay [5] was “inactive” each time.
For the compound `Cc1cc2c(cc1C)OC(C1=NCCN1)C2` (stereo unspecified), in [6], the Ratio came out at 0.8. For the same compound, the Antagonist potency in assay [2] is 0.7; in assay [8] it was 0.9. For the same compound, the Agonist potency entry in [7] and in assay [5] was “inactive” in each case.
With `Oc1ccc2c(c1)CC(C1=NCCN1)O2` (stereo unspecified), in [1], the Antagonist potency entry is “inactive”. The Antagonist potency in assay [2] came out at 0.02. For the same compound, the Agonist potency in assay [3] was determined as 0.02; in assay [4], 0.25.
As for `Clc1cc(Cl)c2c(c1)CC(C1=NCCN1)O2` (stereo unspecified), in [1], the Antagonist potency entry was “inactive”. For the same compound, the Antagonist potency in assay [2] is 0.06. Further, the Agonist potency was under 0.0001 in assay [3] and 0.14 in assay [4].
For `Oc1ccc2c(c1)OC(C1=NCCN1)C2` (stereo unspecified), the Antagonist potency entry in assay [1] was “inactive”. This compound also yielded an Antagonist potency in assay [2] of 0.04. Further, the Agonist potency in assay [3] stood at 0.02; in [4], 1.5.
For the compound `Cc1cc(C)c2c(c1)CC(C1=NCCN1)O2` (stereo unspecified), the Antagonist potency result in [1] is “inactive”. In addition, the Antagonist potency in assay [2] turned out to be 0.3. Further, in [5], the Agonist potency entry was “inactive”. The Agonist potency in [4] turned out to be 0.03.
Turning to `Fc1ccc2c(c1)CC(C1=NCCN1)O2` (stereo unspecified), in assay [6], the Ratio was found to be 0.2. Also, the Antagonist potency in [2] was 1.07; in assay [8], 5.6. The Agonist potency result in [7] and in assay [5] was “inactive” each time.
Turning to `Cc1ccc2c(c1)OC(C1=NCCN1)C2` (stereo unspecified), the Ratio in assay [6] is 0.2. For the same compound, the Antagonist potency in [2] stood at 0.46; in [8] it was 2.25. The Agonist potency result in assay [7] and in [5] was “inactive” each time.
Consider `Clc1cccc2c1CC(C1=NCCN1)O2` (stereo unspecified), for which the Antagonist potency result in assay [1] was “inactive”. This compound also had an Antagonist potency in [2] of 2. Also, in assay [5], the Agonist potency entry is “inactive”. The Agonist potency in assay [4] stood at 1.
Regarding `Clc1ccc2c(c1Cl)OC(C1=NCCN1)C2` (stereo unspecified), the Antagonist potency result in assay [1] was “inactive”. In assay [2], this compound had an Antagonist potency of 0.12. In addition, the Agonist potency in assay [3] was 0.03; in assay [4], 0.001.
Regarding `CC1(C2=NCCN2)Oc2ccccc2O1`, the Ratio in assay [6] was 0.1. Further, the Antagonist potency was found to be 0.001 in assay [2] and 0.01 in assay [8]. In addition, the Agonist potency result in assay [5] was “inactive”. Besides, the Agonist potency in [4] is 0.05.
Consider `c1ccc2c(c1)CC(C1=NCCN1)S2` (stereo unspecified), for which the Ratio in assay [6] stood at 0.14. Besides, the Antagonist potency in assay [2] was determined as 0.1; in assay [8] it was 0.69. Moreover, in assay [7], the Agonist potency result was “inactive”. Also, the Agonist potency in assay [3] came to 0.001.

The term pA2 denotes the negative logarithm of the molar antagonist concentration that doubles the agonist concentration needed for the same response.
